This is an account of results in ChEMBL document CHEMBL1141763, “Limnophilaspiroketone, a highly oxygenated phenolic derivative from Limnophila geoffrayi” (J Nat Prod, 2005).

Sequence of NAD(P)H dehydrogenase [quinone] 1 (Homo sapiens) (P15559 whole entry): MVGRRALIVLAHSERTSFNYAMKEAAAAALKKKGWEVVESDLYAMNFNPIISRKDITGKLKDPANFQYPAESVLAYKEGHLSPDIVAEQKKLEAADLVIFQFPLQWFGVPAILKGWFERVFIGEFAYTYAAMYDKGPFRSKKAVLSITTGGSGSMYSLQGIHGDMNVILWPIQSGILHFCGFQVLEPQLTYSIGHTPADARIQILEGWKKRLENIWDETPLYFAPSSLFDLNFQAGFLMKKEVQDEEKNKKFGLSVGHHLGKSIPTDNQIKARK

The assay addresses NAD(P)H dehydrogenase [quinone] 1 (Homo sapiens) (UniProt P15559). As to the kind of experiment: Induction of quinone reductase. In a few lines:
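Quinone reductase induction measured in cultured mouse Hepa 1c1c7 hepatoma cells, following a previously described method. Activity is reported as CD, the concentration that doubles QR induction, in µg/mL.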
For `COC(=O)[C@@]1(O)C(OC)=C(OC)C(=O)[C@]12OC(c1ccc(O)cc1)=CC2=O`, the CD was above 20 µg/mL.

On to `C[C@@H]1CC[C@]2(C(=O)O)CC[C@]3(C)C(=CC[C@@H]4[C@@]5(C)CC[C@H](O)[C@](C)(CO)[C@@H]5CC[C@]43C)[C@@H]2[C@]1(C)O`, for which the CD was above 20 µg/mL.

For the compound `COc1ccc(-c2cc(=O)c3c(O)c(OC)c(O)c(OC)c3o2)cc1`, the CD is above 20 µg/mL.

With `CC1(C)CC[C@]2(C(=O)O)CC[C@]3(C)C(=CC[C@@H]4[C@@]5(C)CC[C@H](O)[C@@](C)(CO)[C@@H]5CC[C@]43C)[C@@H]2C1`, the CD is above 20 µg/mL.

The compound `COc1ccc(-c2cc(=O)c3c(O)c(OC)c(OC)c(OC)c3o2)cc1` gave a CD above 20 µg/mL.

For `CC(C)=CCC/C(C)=C\CC/C(C)=C\Cc1cc(C(=O)O)ccc1O`, the CD is above 20 µg/mL.

As for `CC1(C)CC[C@]2(C(=O)O)CC[C@]3(C)C(=CC[C@@H]4[C@@]5(C)CC[C@H](O)C(C)(C)[C@@H]5[C@H](O)C[C@]43C)[C@@H]2C1`, the CD is above 20 µg/mL.

Turning to `COc1c(OC)c(O)c2c(=O)cc(-c3ccc(O)cc3)oc2c1O`, the CD is above 20 µg/mL.

`C=C(C)[C@@H]1CC[C@]2(C(=O)O)CC[C@]3(C)[C@H](CC[C@@H]4[C@@]5(C)CC[C@H](O)C(C)(C)[C@@H]5CC[C@]43C)[C@@H]12`: the CD is above 20 µg/mL.
